# Source: PubChem
# This is a sample that favours compounds with a hit; in the whole collection about 1.8% have one here.
# Thrombin inh: thrombin (human) inhibition; AID 1046; inhibition, % at 5 µM; P00734; alpha-thrombin, Boc-VPR-AMC fluorogenic substrate cleavage; 220,000 compounds, 0.26% hits;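 active means inhibition at or above 40%; inactive means inhibition below 40%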;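 further: 0% = enzyme with no compound and 100% = wells without enzyme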
#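 Material: human alpha-thrombin protein; Also added: Boc-VPR-AMC substrate, 15 µM final; Timing: enzyme reaction carried out at room temperature; Signal: fluorescence, ex 355 nm, em 460 nm; Measure: % inhibition of thrombin; Controls: enzyme without compound as high, wells lacking enzyme as low.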
# KLK5 inh: kallikrein 5 (human) inhibition; 210,000 compounds, 0.59% hits; recombinant hK5, fluorogenic AMC substrate cleavage; inhibition, % at 5 µM;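 active means inhibition of 40% or more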;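 further: 0% = enzyme controls without compound and 100% = no-enzyme blanks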
# Wee1 degr inh: human Wee1 degradation inhibition, primary screen | HeLa Luc-Wee1K328M stability, luciferase luminescence; 100% = proteasome inhibitor MG132 effect | reporter increase, % at 5 µM | P30291 | 220,000 compounds, 1.2% hits;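 active means activation above the mean of all tested compounds plus 3 SD, set per screening run, cut at about 8.8% in these data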;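 further: cells exposed to compound for 20 h before luminescence read; 0% = DMSO alone and 100% = MG132 at 30 µM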
# FXIa inh: blocks human coagulation factor XIa protease activity. purified FXIa, Boc-Glu-Ala-Arg-AMC fluorogenic substrate. inhibition, % at 5 µM. 220,000 compounds, 0.14% hits. AID 798;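 active means inhibition of at least 40%; inactive means inhibition below 40%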;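 further: fluorescence of freed AMC excited at 355 nm; 0% = enzyme without compound and 100% = no enzyme blank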
# FXIIa inh: blocks human coagulation factor XIIa protease activity; purified FXIIa, Boc-QGR-AMC fluorogenic substrate, 2 h; P00748; 220,000 compounds, 0.3% hits; inhibition, % at 5 µM; in the data active means inhibition above about 40%;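 further: 0% = enzyme with no compound and 100% = blank without enzyme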
# Target sequence (P00748 20-372 limits assumed): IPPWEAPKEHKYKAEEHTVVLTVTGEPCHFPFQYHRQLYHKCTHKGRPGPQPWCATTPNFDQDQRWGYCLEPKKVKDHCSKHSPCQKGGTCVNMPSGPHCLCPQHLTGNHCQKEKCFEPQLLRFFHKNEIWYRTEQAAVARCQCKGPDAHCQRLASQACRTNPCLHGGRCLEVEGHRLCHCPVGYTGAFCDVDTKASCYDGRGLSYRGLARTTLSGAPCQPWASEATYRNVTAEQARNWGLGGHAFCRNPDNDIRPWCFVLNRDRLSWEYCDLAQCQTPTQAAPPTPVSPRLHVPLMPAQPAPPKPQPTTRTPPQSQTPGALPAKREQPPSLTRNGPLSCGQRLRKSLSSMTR
# Target sequence (P00748 373-615 limits assumed): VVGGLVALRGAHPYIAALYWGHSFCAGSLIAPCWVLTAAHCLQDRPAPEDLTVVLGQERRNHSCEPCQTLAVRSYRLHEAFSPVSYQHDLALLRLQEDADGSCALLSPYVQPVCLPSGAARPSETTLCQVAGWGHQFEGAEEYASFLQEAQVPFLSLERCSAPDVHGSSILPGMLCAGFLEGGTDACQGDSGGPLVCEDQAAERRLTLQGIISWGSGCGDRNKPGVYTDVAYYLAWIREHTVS
# Platelet DG rel: platelet dense granule release activity; human platelet-rich plasma, SFLLRN dense granule ATP release, luminescence; inhibition, %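 (compounds screened at 7.5 µM in platelet-rich plasma)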; 300,000 compounds, 0.22% hits; AID 1663;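 active means mean replicate score, as percent of positive control, at or above 50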
# Wee1 degr conf: confirmation of human Wee1 degradation inhibitors; 1,100 compounds, 4% hits; activation, % at 5 µM; AID 1410; shares compounds with Wee1 degr inh; HeLa Luc-Wee1K328M degradation, luminescence; vehicle 0%, proteasome-blocked wells 100%; in the data active means activation above about 8.9%
# * = called active by the depositor; / = no result shown.
SMILES,Thrombin inh,KLK5 inh,Wee1 degr inh,FXIa inh,FXIIa inh,Platelet DG rel,Wee1 degr conf
CCn1ncc(C2=NOC(C(=O)NCc3ccc(OC)cc3)C2)c1C (stereo not drawn),-4,0,-1,-1,5,9,/
Fc1cccc(/C=N/Nc2nc3ccccc3[nH]2)c1,-7,-3,11*,-2,1,6,0
O=C(N/N=C/c1ccc2c(c1)OCO2)c1cccs1,0,-4,0,6,11,7,/
N#C/C(C(=O)N1CCOCC1)=C1/SC(Cc2ccccc2Cl)C(=O)N1c1ccccc1 (stereo not drawn),0,4,11*,11,10,6,0
COc1cc(/C=N/O)c(Br)cc1OCC(=O)Nc1ccccc1C,-4,-11,-1,11,14,-14,/
CCCCNCCCOc1cccc(Cl)c1Cl,-2,-5,11*,4,11,0,2
O=C(CSc1nc2ccccc2s1)N1CCOCC1,-4,-11,0,4,21,9,/
Cc1ccccc1NC(=O)c1cc(C(=O)c2cc(Cl)ccc2O)cn(-c2ccccc2C)c1=O,-6,-10,14*,0,10,9,0
COc1cc(NC(=O)c2cc([N+](=O)[O-])ccc2NC(=O)CN2CCN(c3ccccn3)CC2)cc(OC)c1,/,/,/,/,/,3,/
CCN(CC)c1ccc(/C=N/NC(=S)NC)c(O)c1,3,/,14*,4,11,1,3
O=C(c1ccc(CNS(=O)(=O)c2cccc(Cl)c2)cc1)N1CCCCC1,/,/,/,/,/,-16,/
CCCCNS(=O)(=O)c1ccc2nc(-c3cccnc3)cc(C(=O)NC(C)C)c2c1,5,-8,19*,4,10,2,-1
CC1CCCCN1CCCNC(=O)CN1C(=O)c2cccnc2Oc2ccc(Cl)cc21 (stereo not drawn),/,/,/,/,/,2,/
COc1cc(N/N=C(\C)c2ccc(N)cc2)nc(-c2ccccc2)n1,7,-1,12*,2,11,3,5
CC(C)[C@H]1C(=O)Nc2ccccc2N1C(=O)N[C@@H](Cc1ccccc1)C(=O)N[C@@H](C(=O)O)c1ccccc1,/,/,/,/,/,-2,/
CC(C)N1CCC(N2CCN(Cc3ccc(Oc4ncccn4)cc3)CC2CCO)CC1 (stereo not drawn),1,3,13*,2,0,7,0
CC1CC(C)CN(C(=S)SCc2nc(N)nc(Nc3ccccc3)n2)C1 (stereo not drawn),-1,2,12*,5,6,-2,-4
COc1ccc(C(=O)NCc2ccc(-n3cccc3)cc2)cc1OC,7,17,-2,7,25,-1,/
COc1cccc(NC(=O)CN(C)C(=O)CC(C)c2ccccc2)c1 (stereo not drawn),/,/,/,/,/,4,/
Cc1ccc(C(=O)CSc2nc3ccccc3c(=O)[nH]2)cc1,4,-13,21*,-5,11,-3,1
Cc1ccc(-n2c(CNc3ccc(F)cc3)nnc2SCC(N)=O)cc1,3,-7,-1,0,7,-5,/
N#Cc1c(C(F)(F)F)cc(C2CC2)[nH]c1=O,-13,-280,15*,-9,-15,14,1
O=C(Nc1ccc(O)cc1)c1c(O)c2c([nH]c1=O)CCCC2,-11,-4,14*,-5,/,-3,6
COCCCN(Cc1cccs1)S(=O)(=O)c1csc(C(N)=O)c1,/,/,/,/,/,3,/
CC(C)(C)CN1CCNC(=O)C1CC(=O)N1CCN(c2ccccc2)CC1 (stereo not drawn),1,3,1,4,7,14,/
SMILES,Thrombin inh,KLK5 inh,Wee1 degr inh,FXIa inh,FXIIa inh,Platelet DG rel,Wee1 degr conf
CC(=O)NC(CC(=O)OCC(=O)Nc1ccc2c(c1)OCO2)c1ccccc1 (stereo not drawn),/,/,/,/,/,-5,/
C=CCn1c(SCC(=O)Nc2c(C)cccc2C)nnc1-c1ccncc1,0,7,3,-3,1,-5,/
CC1CCCCN1CC(=O)NC(=O)NCc1ccccc1 (stereo not drawn),-6,-23,18*,-3,4,-26,5
COc1ccc(OCc2nc(N)nc(Nc3ccccc3OC)n2)cc1,-1,-20,18*,5,17,0,0
COc1ccc(S(=O)(=O)NNC(=O)c2cc3cc4ccccc4nc3s2)cc1,-3,-1,-2,2,-4,-4,/
O=C(c1ccc(F)cc1F)N1CCCc2ccccc21,/,/,/,/,/,6,/
COc1ccc(OC)c(S(=O)(=O)N2CCC(C(=O)Nc3cccc(C)c3)CC2)c1,-5,-11,11*,-1,-6,12,2
Cc1ccc(CNC(=O)CCC2CCCN(Cc3cc4ccccc4o3)C2)o1 (stereo not drawn),1,4,5,4,11,1,/
COc1ccc(Cl)cc1S(=O)(=O)NCc1cccs1,3,9,6,2,15,6,/
CCCCOc1ccc(-c2[nH]ncc2C=O)cc1,-12,4,15*,-1,6,9,5
COCCNC(=O)CN(CC1CCCO1)C(=O)CCC(=O)Nc1ccccn1 (stereo not drawn),-16,0,11*,-3,-9,-5,0
CCN1CCCC1CNCc1ccc(OCc2ccc(Cl)nc2)c(OC)c1 (stereo not drawn),3,2,15*,1,7,7,4
O=C(NC1CCCCC1)NC1CC2CCC(C1)N2C(=O)NC1CCCCC1 (stereo not drawn),-3,-11,15*,-15,-5,3,-1
CCN(CC)CCN(CC(=O)Nc1c(C)cc(C)cc1C)C(=O)c1ccccc1,/,/,/,/,/,-13,/
CN(CCO)CC(O)CN(c1ccccc1)c1ccccc1 (stereo not drawn),-3,4,-1,10,5,-1,/
Cn1c(C(=O)Nc2ccc3c(c2)OCCO3)cc2sccc21,5,-15,16*,21,31,-5,7
CCc1noc(C)c1C(=O)OC(C)C(=O)Nc1ccccc1OC (stereo not drawn),/,/,/,/,/,-4,/
CN(C)CCNC(=O)COc1ccc(Cl)cc1Cl,0,-9,1,5,9,3,/
Cc1ccc(/C=N/NC(=O)c2ccncc2)o1,-4,-11,13*,8,14,-8,3
CC1CC(C)CN(CC(=O)NC(c2ccccc2)c2ccccc2)C1 (stereo not drawn),-3,2,12*,0,7,4,1
Cc1ccccc1-c1noc(-c2ccc(Cl)cc2)n1,4,-9,-2,-4,0,5,/
COc1cccc(C(=O)Nc2ccc(-c3nc4ccccc4o3)c(O)c2)c1,3,-14,12*,3,9,0,2
CC1(C)CC(=O)C(C(c2ccncc2)C2C(=O)CC(C)(C)CC2=O)C(=O)C1,/,/,13*,/,/,-1,0
CC(C)CC(=O)Nc1ccc(-c2nc3ccccc3c(=O)[nH]2)cc1,-5,-8,13*,-12,-6,-5,-1
CCOC(=O)CSC1=C(C#N)C(c2ccc3c(c2)OCO3)CC(=O)N1 (stereo not drawn),-2,-5,1,-1,7,1,/
O=C(c1ccco1)N1N=C(c2cccs2)CC1c1cc([N+](=O)[O-])ccc1O (stereo not drawn),/,/,/,/,/,-9,/
